In ChEMBL document CHEMBL3734720, “Synthesis of thiophene-thiosemicarbazone derivatives and evaluation of their in vitro and in vivo antitumor activities” (Eur J Med Chem, 2015):

How the values were obtained:
[1] = Antitumor activity against mouse EAT implanted in Balb/C mouse assessed as change in paw volume at 30 mg/kg, po administered on day 3 post tumor inoculation measured on day 12 by plethysmometer analysis (reference value: 125.5 +/- 7.5%); format: functional
[2] = Antitumor activity against mouse EAT implanted in Balb/C mouse assessed as change in paw volume at 100 mg/kg, po administered on day 3 post tumor inoculation measured on day 6 by plethysmometer analysis (reference value: 86.1 +/- 5.7%); format: functional
NCI-H460 = test: Antiproliferative activity against human NCI-H460 cells assessed as growth inhibition after 48 hrs by SRB assay; format: functional; details: NCI-H460, 48 h
Outline: (§1)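 Cells exposed 48 h at 37 °C, 5% CO2 to 0.25, 2.5, 25 and 250 µg/mL in DMSO/RPMI (final DMSO 0.1%); doxorubicin standard at 0.025–25 µg/mL. Plates fixed with 50% TCA before (T0) and after treatment; protein content read by sulforhodamine B at 540 nm. GI50 (µM) from nonlinear regression of concentration–response curves; triplicate.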

786-0 [3] = test: Cell cycle arrest in human 786-0 cells assessed as accumulation at Sub G1 phase at 25 uM after 24 hrs by propidium iodide based flow cytometric analysis (reference value: 3.0 +/- 0.7%); format: functional
786-0 [4] = test: Cell cycle arrest in human 786-0 cells assessed as reduction in G1 phase at 25 uM after 24 hrs by propidium iodide based flow cytometric analysis (reference value: 46.7 +/- 0.8%); format: functional; set-up: scale not given: the % may be the effect or the level left
[5] = Antiproliferative activity against human HaCaT cells assessed as growth inhibition after 48 hrs by SRB assay; format: cell-based; outline: as §1
[6] = Acute toxicity in Balb/C mouse assessed as survival rate at 600 mg/kg, po; format: organism-based; details: in vivo
Outline: (§2)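 Fixed dose procedure following OECD guideline; Balb/C mice (20-35 g) fasted 16 h, groups of 5 given single oral doses stepwise at 600, 400 and 200 mgKg-1; survival and clinical signs of pain, suffering and impending death recorded per OECD guidance.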

HT-29 = test: Antiproliferative activity against human HT-29 cells assessed as growth inhibition after 48 hrs by SRB assay; format: functional; details: HT-29, 48 h; outline: as §1
786-0 [7] = test: Induction of cell death in human 786-0 cells assessed as phosphatidylserine externalization at 50 uM after 24 hrs by annexin V/7-amino-actinomycin D double staining based flow cytometric analysis (reference value: 3.8 +/- 0.5%); format: functional
[8] = Acute toxicity in Balb/C mouse assessed as survival rate at 400 mg/kg, po; format: organism-based; details: in vivo; outline: as §2
[9] = Antitumor activity against mouse EAT implanted in Balb/C mouse assessed as change in paw volume at 100 mg/kg, po administered on day 3 post tumor inoculation measured on day 12 by plethysmometer analysis (reference value: 125.5 +/- 7.5%); format: functional
786-0 [10] = test: Cell cycle arrest in human 786-0 cells assessed as accumulation at G2/M phase at 25 uM after 24 hrs by propidium iodide based flow cytometric analysis (reference value: 35.7 +/- 0.9%); format: functional
786-0 [11] = test: Cytotoxicity against human 786-0 cells assessed as compound concentration required to inhibit total growth after 24 hrs by SRB assay; format: functional; details: 786-0, 24 h
Outline: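 786-0 cells treated 24 h with 25, 50, 100 and 200 µM; growth measured by sulforhodamine B staining. Concentration giving total growth inhibition (TGI) calculated from the concentration–response data.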

MCF7 = test: Antiproliferative activity against human MCF7 cells assessed as growth inhibition after 48 hrs by SRB assay; format: functional; details: MCF7, 48 h; outline: as §1
[12] = Antiproliferative activity against human PC3 cells assessed as growth inhibition after 48 hrs by SRB assay; format: functional; details: PC-3, 48 h; outline: as §1
786-0 [13] = test: Induction of cell death in human 786-0 cells assessed as phosphatidylserine externalization at 50 uM after 18 hrs by annexin V/7-amino-actinomycin D double staining based flow cytometric analysis (reference value: 7.2 +/- 1.4%); format: functional
[14] = Antitumor activity against mouse EAT implanted in Balb/C mouse assessed as change in paw volume at 300 mg/kg, po administered on day 3 post tumor inoculation measured on day 9 by plethysmometer analysis (reference value: 95.5 +/- 5.2%); format: functional
[15] = Antitumor activity against mouse EAT implanted in Balb/C mouse assessed as change in paw volume at 30 mg/kg, po administered on day 3 post tumor inoculation measured on day 6 by plethysmometer analysis (reference value: 86.1 +/- 5.7%); format: functional
[16] = Antiproliferative activity against human UACC62 cells assessed as growth inhibition after 48 hrs by SRB assay; format: functional; details: UACC-62, 48 h; outline: as §1
786-0 [17] = test: Antiproliferative activity against human 786-0 cells assessed as growth inhibition after 48 hrs by SRB assay; format: functional; details: 786-0, 48 h; outline: as §1
[18] = Antitumor activity against mouse EAT implanted in Balb/C mouse assessed as change in paw volume at 30 mg/kg, po administered on day 3 post tumor inoculation measured on day 3 by plethysmometer analysis (reference value: 40.2 +/- 7.0%); format: functional
U-251 = test: Antiproliferative activity against human U251 cells assessed as growth inhibition after 48 hrs by SRB assay; format: functional; details: U-251, 48 h; outline: as §1
[19] = Acute toxicity in Balb/C mouse assessed as survival rate at 200 mg/kg, po; format: organism-based; details: in vivo; outline: as §2
786-0 [20] = test: Cytotoxicity against human 786-0 cells assessed as compound concentration required to cause 50% cell death after 24 hrs by SRB assay; format: functional; details: 786-0, 24 h, read-out: LC50 (the source's name)
Outline: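 786-0 cells exposed 24 h to 25, 50, 100 and 200 µM; growth measured by sulforhodamine B staining of TCA-fixed cells (540 nm) with time-zero plate; LC50 (50% cell death) and TGI derived by non-linear regression.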

[21] = Antitumor activity against mouse EAT implanted in Balb/C mouse assessed as change in paw volume at 100 mg/kg, po administered on day 3 post tumor inoculation measured on day 3 by plethysmometer analysis (reference value: 40.2 +/- 7.0%); format: functional
Mus musculus = test: Acute toxicity in Balb/C mouse assessed as adhesion of organs at 600 mg/kg, po; format: organism-based; details: in vivo; outline: as §2
K562 = test: Antiproliferative activity against human K562 cells assessed as growth inhibition after 48 hrs by SRB assay; format: functional; details: K562, 48 h; outline: as §1
786-0 [22] = test: Induction of cell death in human 786-0 cells assessed as loss of cell membrane integrity at 50 uM after 24 hrs by annexin V/7-amino-actinomycin D double staining based flow cytometric analysis (reference value: 3.6+/- 0.8%); format: functional
[23] = Antitumor activity against mouse EAT implanted in Balb/C mouse assessed as change in paw volume at 30 mg/kg, po administered on day 3 post tumor inoculation measured on day 15 by plethysmometer analysis (reference value: 166.5 +/- 6.0%); format: functional
786-0 [24] = test: Cell cycle arrest in human 786-0 cells assessed as accumulation at S phase at 25 uM after 24 hrs by propidium iodide based flow cytometric analysis (reference value: 14.6 +/- 1.3%); format: functional
[25] = Antiproliferative activity against human NCI-ADR-RES cells assessed as growth inhibition after 48 hrs by SRB assay; format: functional; outline: as §1

`S=C(N/N=C/c1cccs1)Nc1ccc(Br)cc1` gave an Activity [1] of 36.3%, an Activity [2] of 78.1% and a GI50 (NCI-H460) of 4.7 µM. For the same compound, the Activity (786-0 [3]) was 5.4%, the Activity (786-0 [4]) was 44.9% and the GI50 at 48 h [5] was 0.8 µM. The survival [6] was 100%, the GI50 (HT-29) was 17.7 µM and the Activity (786-0 [7]) was 21.9%. The survival [8] was 100%, the Activity [9] was 75.8% and the Activity (786-0 [10]) was 35.9%. The TGI (786-0 [11]) was 28 µM, the GI50 (MCF7) was < 0.74 µM and the GI50 [12] was 79.4 µM. For the same compound, the Activity (786-0 [13]) was 15.5%, the Activity [14] was 72.8% and the Activity [15] was 60.6%. It also gave a GI50 [16] of 71.1 µM, a GI50 (786-0 [17]) of 4.5 µM and an Activity [18] of 26.8%. For the same compound, the GI50 (U-251) was 4.2 µM, the survival [19] was 100% and the CC50 (786-0 [20]) was 91.8 µM. The Activity [21] was 33.4%, the Activity (Mus musculus) was “Toxic” and the GI50 (K562) was > 100 µM. It also gave an Activity (786-0 [22]) of 35.7%, an Activity [23] of 82% and an Activity (786-0 [24]) of 13.9%. The GI50 [25] was 1.7 µM.
